Laboratory results published in ChEMBL document CHEMBL1146037, “Design and discovery of a novel dipeptidyl-peptidase IV (CD26)-based prodrug approach” (J Med Chem, 2006).
The source made the active and inactive calls. The calls are words filed in the database; no cut-off is given here.

How the values were obtained:
CCRF-CEM [1] = experiment: Antiviral activity against HIV2 assessed as inhibition of HIV2-induced cytopathicity in CEM cells; assay type: functional, cell-based
Method in brief: (§1)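 CEM and MT-4 cell cultures infected with HIV-1 or HIV-2, with compounds diluted into culture medium from DMSO stocks. Antiviral activity is read at day 4 post-infection and reported as EC50.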

[2] = biological target: T1, CD26 (Dipeptidyl peptidase 4) (Homo sapiens, UniProt P27487); experiment: Inhibition of CD26-catalyzed GlyPro-pNA hydrolysis at 100 uM; conditions: CD26 (dipeptidyl peptidase 4) enzyme, probe GlyPro-pNA
T1 sequence (P27487 whole entry): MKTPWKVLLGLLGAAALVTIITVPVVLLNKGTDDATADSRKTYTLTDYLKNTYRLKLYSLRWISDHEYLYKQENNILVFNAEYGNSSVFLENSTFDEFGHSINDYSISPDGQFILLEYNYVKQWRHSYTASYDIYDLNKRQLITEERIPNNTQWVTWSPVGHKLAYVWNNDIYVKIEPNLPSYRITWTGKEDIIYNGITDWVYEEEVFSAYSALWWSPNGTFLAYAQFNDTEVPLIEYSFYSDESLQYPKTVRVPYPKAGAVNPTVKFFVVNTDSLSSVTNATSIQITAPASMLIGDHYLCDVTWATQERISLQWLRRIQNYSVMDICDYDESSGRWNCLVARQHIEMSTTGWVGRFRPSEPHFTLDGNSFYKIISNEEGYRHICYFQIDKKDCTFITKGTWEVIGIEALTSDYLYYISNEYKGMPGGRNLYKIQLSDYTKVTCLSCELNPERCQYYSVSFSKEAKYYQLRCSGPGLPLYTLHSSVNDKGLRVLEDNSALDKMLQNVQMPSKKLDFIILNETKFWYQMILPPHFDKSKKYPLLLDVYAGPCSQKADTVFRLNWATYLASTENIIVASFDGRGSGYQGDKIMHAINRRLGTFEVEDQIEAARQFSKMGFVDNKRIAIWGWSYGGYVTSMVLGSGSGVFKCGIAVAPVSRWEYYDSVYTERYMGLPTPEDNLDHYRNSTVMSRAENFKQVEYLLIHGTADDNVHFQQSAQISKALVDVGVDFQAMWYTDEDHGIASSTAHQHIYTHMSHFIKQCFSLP

[3] = biological target: T1, CD26 (Dipeptidyl peptidase 4); experiment: Inhibition of CD26-catalyzed GlyPro-pNA hydrolysis at 20 uM; conditions: CD26 (dipeptidyl peptidase 4) enzyme, probe GlyPro-pNA
Dipeptidyl peptidase 4 [4] = biological target: T2, Dipeptidyl peptidase 4 (Homo sapiens, UniProt P27487); experiment: Conversion of prodrug to parent drug NAP-TSAO-T catalyzed by CD26 after 1 hr; assay type: ADME; set-up: concentration or dose not given beside the values
T2 sequence (P27487 whole entry): as above

CCRF-CEM [5] = experiment: Antiviral activity against HIV1 assessed as inhibition of HIV1-induced cytopathicity in CEM cells; assay type: functional, cell-based; conditions: Homo sapiens; method in brief: as §1
MT4 [6] = experiment: Antiviral activity against HIV1 assessed as inhibition of HIV1-induced cytopathicity in MT4 cells; assay type: functional, cell-based; conditions: Homo sapiens; method in brief: as §1
MT4 [7] = experiment: Antiproliferative activity against human MT4 cell line; assay type: functional
Method in brief: (§2)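 Cytostatic assay: compounds made up as DMSO stocks and diluted in culture medium. CC50 is the concentration that inhibits MT-4 or CEM cell proliferation by 50%.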

CCRF-CEM [8] = experiment: Antiproliferative activity against human CEM cell line; assay type: functional; method in brief: as §2
[9] = biological target: Human immunodeficiency virus type 1 reverse transcriptase (Human immunodeficiency virus 1, UniProt Q72547); experiment: Inhibition of recombinant HIV1 reverse transcriptase
MT4 [10] = experiment: Antiviral activity against HIV2 assessed as inhibition of HIV2-induced cytopathicity in MT4 cells; assay type: functional, cell-based; method in brief: as §1
Dipeptidyl peptidase 4 [11] = biological target: T2, Dipeptidyl peptidase 4; experiment: Conversion of prodrug to parent drug NAP-TSAO-T catalyzed by CD26 after 4 hrs; assay type: ADME; set-up: concentration or dose not given beside the values
Dipeptidyl peptidase 4 [12] = biological target: T2, Dipeptidyl peptidase 4; experiment: Conversion of prodrug to parent drug NAP-TSAO-T catalyzed by CD26 after 24 hrs; assay type: ADME; set-up: concentration or dose not given beside the values
Homo sapiens [13] = species: Homo sapiens; experiment: Conversion of prodrug to parent drug NAP-TSAO-T catalyzed by 2.5% human serum after 3 hrs; assay type: ADME, organism-based
Method in brief: (§3)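 Prodrug at 50 µM incubated at 37 °C with human or bovine serum diluted in PBS (5, 2.5, 1 or 0.5%). Samples are quenched in cold methanol and centrifuged, and the supernatant is run on reverse-phase RP-8 HPLC (phosphate/heptanesulfonate pH 3.2–acetonitrile gradient). Parent compound formed is quantified at 3, 6 or 24 h.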

Homo sapiens [14] = species: Homo sapiens; experiment: Conversion of prodrug to parent drug NAP-TSAO-T catalyzed by 2.5% human serum after 6 hrs; assay type: ADME, organism-based; method in brief: as §3
Bos taurus [15] = species: Bos taurus; experiment: Conversion of prodrug to parent drug NAP-TSAO-T catalyzed by bovin serum after 6 hrs; assay type: ADME, organism-based; conditions: cattle; method in brief: as §3
Bos taurus [16] = species: Bos taurus; experiment: Conversion of prodrug to parent drug NAP-TSAO-T catalyzed by bovin serum after 24 hrs; assay type: ADME, organism-based; conditions: cattle; method in brief: as §3

In the case of `Cc1cn(C2OC(CO[Si](C)(C)C(C)(C)C)C3(OS(=O)(=O)C=C3N)C2O[Si](C)(C)C(C)(C)C)c(=O)n(CCCNC(=O)[C@@H]2CCCN2C(=O)[C@@H](N)C(C)C)c1=O` (stereo partly specified), the Activity (CCRF-CEM [1]) is reported as “inactive”, the inhibition at 100 µM [2] is reported as 70% and the inhibition at 20 µM [3] is reported as 50%. The Activity (Dipeptidyl peptidase 4 [4]) was 37%, the EC50 (CCRF-CEM [5]) was 0.13 µM and the EC50 (MT4 [6]) was 0.3 µM. It also gave a CC50 (MT4 [7]) of 11 µM, a CC50 (CCRF-CEM [8]) of 10 µM and an IC50 [9] of 6.6 µM. The Activity (MT4 [10]) was “inactive”, the Activity (Dipeptidyl peptidase 4 [11]) was 62% and the Activity (Dipeptidyl peptidase 4 [12]) was 61%. For the same compound, the Activity (Homo sapiens [13]) was 30%, the Activity (Homo sapiens [14]) was 50% and the Activity (Bos taurus [15]) was 20%. The Activity (Bos taurus [16]) was 50%.
